According to ChEMBL document CHEMBL1122172, “Syntheses and diuretic activity of 1,2-dihydro-2-(3-pyridyl)-3H-pyrido[2,3-d]pyrimidin-4-one and related compounds” (1982):
Values joined by “and” are separate entries in the source; they are usually repeats but may differ in a detail not shown here. Identical values can stand only once.

Experiments:
Type in all cases: functional, Urine
Rattus norvegicus [1] = assay: Diuretic activity by measuring the urinary output at the dose of 150 mg/kg
Outline: (§1)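 Groups of eight male Sprague–Dawley-derived rats, fasted 18 h with water ad libitum, received oral doses by dosing needle in 5% acacia–isotonic saline; the vehicle served as control. Rats were placed in metabolism cages with no food or water, and urine was collected for 5 h. Bladders were then emptied by pulling at the tail base (modified Lipschitz method).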

Rattus norvegicus [2] = assay: Total K+ milliequivalents excretion in diuretic test at the dose of 150 mg/kg
Rattus norvegicus [3] = assay: Total Cl- milliequivalents excretion in diuretic test at the dose of 150 mg/kg
Rattus norvegicus [4] = assay: Total Na+ milliequivalents excretion in diuretic test at the dose of 150 mg/kg
Rattus norvegicus [5] = assay: Diuretic activity by measuring the urinary output at the dose of 75 mg/kg; outline: as §1
Rattus norvegicus [6] = assay: Total Cl- milliequivalents excretion in diuretic test at the dose of 75 mg/kg
Rattus norvegicus [7] = assay: Diuretic activity by measuring the urinary output at the dose of 25 mg/kg
Outline: (§2)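 Male Sprague–Dawley rats (195–225 g) were fasted and deprived of water for 18 h. The compound was given orally, dissolved in 25 mL/kg saline; controls got saline alone. Groups of eight were housed as pairs in metabolism cages. Urine volume was read at 2 and 5 h, with total Na+, Cl− and K+ mequiv excreted. Values are mean ± SEM, N = 8.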

Rattus norvegicus [8] = assay: Total K+ milliequivalents excretion in diuretic test at the dose of 25 mg/kg; outline: as §2
Rattus norvegicus [9] = assay: Total Na+ milliequivalents excretion in diuretic test at the dose of 25 mg/kg; outline: as §2
Rattus norvegicus [10] = assay: Total Cl- milliequivalents excretion in diuretic test at the dose of 25 mg/kg; outline: as §2
Rattus norvegicus [11] = assay: Diuretic activity by measuring the urinary output at the dose of 100 mg/kg; outline: as §1
Rattus norvegicus [12] = assay: Diuretic activity by measuring the urinary output at the dose of 400 mg/kg; outline: as §1
Rattus norvegicus [13] = assay: Total Cl- milliequivalents excretion in diuretic test at the dose of 50 mg/kg
Rattus norvegicus [14] = assay: Diuretic activity by measuring the urinary output at the dose of 50 mg/kg; outline: as §1
Rattus norvegicus [15] = assay: Total Na+ milliequivalents excretion in diuretic test at the dose of 75 mg/kg
Rattus norvegicus [16] = assay: Diuretic activity by measuring the urinary output after 2 hr at the dose of 9 mg/kg
Outline: (§3)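 Male Sprague–Dawley rats (195–225 g) were fasted and deprived of water for 18 h, then dosed orally with compound dissolved in 25 mL/kg saline. Controls got 25 mL/kg saline alone. Groups of eight were used, housed two rats per metabolism cage right after dosing. Urine volume was collected at 2 h and 5 h after dosing. Values are mean ± SEM per cage pair, N = 8.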

Rattus norvegicus [17] = assay: Total K+ milliequivalents excretion in diuretic test at the dose of 3 mg/kg
Outline: (§4)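 Oral dosing was in 25 mL/kg saline to male Sprague–Dawley rats (195–225 g) after 18 h without food or water, with saline-only controls. Groups of eight were kept two per metabolism cage. Urinary Na+, Cl− and K+ were reported as total mequiv excreted, with electrolyte analysis done externally. Values are mean ± SEM of two rats per cage, N = 8.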

Rattus norvegicus [18] = assay: Total Na+ milliequivalents excretion in diuretic test at the dose of 3 mg/kg; outline: as §4
Rattus norvegicus [19] = assay: Total Na+ milliequivalents excretion in diuretic test at the dose of 9 mg/kg; outline: as §4
Rattus norvegicus [20] = assay: Total Cl- milliequivalents excretion in diuretic test at the dose of 3 mg/kg; outline: as §4
Rattus norvegicus [21] = assay: Diuretic activity by measuring the urinary output after 2 hr at the dose of 3 mg/kg; outline: as §3
Rattus norvegicus [22] = assay: Total Na+ milliequivalents excretion in diuretic test at the dose of 27 mg/kg; outline: as §4
Rattus norvegicus [23] = assay: Diuretic activity by measuring the urinary output after 5 hr at the dose of 3 mg/kg; outline: as §3
Rattus norvegicus [24] = assay: Total Na+ milliequivalents excretion in diuretic test at the dose of 81 mg/kg; outline: as §4
Rattus norvegicus [25] = assay: Total Cl- milliequivalents excretion in diuretic test at the dose of 81 mg/kg; outline: as §4
Rattus norvegicus [26] = assay: Total Cl- milliequivalents excretion in diuretic test at the dose of 9 mg/kg; outline: as §4
Rattus norvegicus [27] = assay: Diuretic activity by measuring the urinary output after 2 hr at the dose of 81 mg/kg; outline: as §3
Rattus norvegicus [28] = assay: Total K+ milliequivalents excretion in diuretic test at the dose of 9 mg/kg; outline: as §4
Rattus norvegicus [29] = assay: Diuretic activity by measuring the urinary output after 5 hr at the dose of 81 mg/kg; outline: as §3
Rattus norvegicus [30] = assay: Diuretic activity by measuring the urinary output after 5 hr at the dose of 9 mg/kg; outline: as §3
Rattus norvegicus [31] = assay: Diuretic activity by measuring the urinary output after 2 hr at the dose of 27 mg/kg; outline: as §3
Rattus norvegicus [32] = assay: Total K+ milliequivalents excretion in diuretic test at the dose of 27 mg/kg; outline: as §4
Rattus norvegicus [33] = assay: Diuretic activity by measuring the urinary output after 5 hr at the dose of 25 mg/kg; outline: as §3
Rattus norvegicus [34] = assay: Diuretic activity by measuring the urinary output after 2 hr at the dose of 25 mg/kg; outline: as §3
Rattus norvegicus [35] = assay: Total Cl- milliequivalents excretion in diuretic test at the dose of 27 mg/kg; outline: as §4
Rattus norvegicus [36] = assay: Diuretic activity by measuring the urinary output after 5 hr at the dose of 27 mg/kg; outline: as §3
Rattus norvegicus [37] = assay: Total K+ milliequivalents excretion in diuretic test at the dose of 81 mg/kg; outline: as §4
Rattus norvegicus [38] = assay: Total Na+ milliequivalents excretion in diuretic test at the dose of 50 mg/kg
Rattus norvegicus [39] = assay: Total K+ milliequivalents excretion in diuretic test at the dose of 50 mg/kg
Rattus norvegicus [40] = assay: Total K+ milliequivalents excretion in diuretic test at the dose of 75 mg/kg
Rattus norvegicus [41] = assay: Diuretic activity by measuring the urinary output at the dose of 20 mg/kg; outline: as §1
Rattus norvegicus [42] = assay: Diuretic activity by measuring the urinary output at the dose of 40 mg/kg; outline: as §1

CN(C)C(=O)C1(C)NC(=O)c2ccccc2N1 (stereo not given)
Control (Rattus norvegicus [1]): 100%
Excretion (Rattus norvegicus [2]): 0.4 m equiv
Excretion (Rattus norvegicus [3]): 1.4 m equiv
Excretion (Rattus norvegicus [4]): 1.1 m equiv

CN1C(=O)c2cccnc2NC1c1cccnc1 (stereo not given)
Control (Rattus norvegicus [5]): 149%
Excretion (Rattus norvegicus [6]): 1.7 m equiv

O=C1NC(c2ccccc2)Nc2ncccc21 (stereo not given)
Control (Rattus norvegicus [5]): 146%
Control (Rattus norvegicus [7]): 114%
Excretion (Rattus norvegicus [8]): 0.5 m equiv
Excretion (Rattus norvegicus [9]): 1.3 m equiv
Excretion (Rattus norvegicus [6]): 1.8 m equiv
Excretion (Rattus norvegicus [10]): 1.4 m equiv

O=C1NC(c2cc(Br)co2)Nc2ncccc21 (stereo not given)
Control (Rattus norvegicus [11]): 94%
Control (Rattus norvegicus [12]): 110%
Control (Rattus norvegicus [7]): 101%

Cn1cccc1C1NC(=O)c2cccnc2N1 (stereo not given)
Excretion (Rattus norvegicus [13]): 1 m equiv
Control (Rattus norvegicus [7]): 124%
Excretion (Rattus norvegicus [8]): 0.3 m equiv
Excretion (Rattus norvegicus [9]): 1.5 m equiv
Excretion (Rattus norvegicus [10]): 1.4 m equiv
Control (Rattus norvegicus [14]): 113%

O=C1NC(c2cccnc2)Nc2[nH]cnc21 (stereo not given)
Control (Rattus norvegicus [7]): 138%
Excretion (Rattus norvegicus [8]): 0.6 m equiv
Excretion (Rattus norvegicus [9]): 1.4 m equiv
Excretion (Rattus norvegicus [10]): 1.3 m equiv

Oc1nc(-c2ccco2)nc2ncccc12
Control (Rattus norvegicus [11]): 212%
Control (Rattus norvegicus [12]): 36%
Control (Rattus norvegicus [7]): 167%

CC1(C(=O)NCc2cccnc2)NC(=O)c2ccccc2N1 (stereo not given)
Control (Rattus norvegicus [1]): 120%
Excretion (Rattus norvegicus [2]): 0.5 m equiv
Excretion (Rattus norvegicus [3]): 1.5 m equiv
Excretion (Rattus norvegicus [4]): 1.4 m equiv

COC(OC)C1(C)NC(=O)c2ccccc2N1 (stereo not given)
Control (Rattus norvegicus [7]): 118%
Excretion (Rattus norvegicus [8]): 0.4 m equiv
Excretion (Rattus norvegicus [9]): 1.2 m equiv
Excretion (Rattus norvegicus [10]): 1.2 m equiv

O=C1NC(c2ccc(C(F)(F)F)cc2)Nc2ncccc21 (stereo not given)
Excretion (Rattus norvegicus [15]; 75 mg/kg): 1.2 m equiv and 0.4 m equiv
Control (Rattus norvegicus [5]): 98%
Control (Rattus norvegicus [7]): 106%
Excretion (Rattus norvegicus [8]): 0.4 m equiv
Excretion (Rattus norvegicus [9]): 1.3 m equiv
Excretion (Rattus norvegicus [6]): 1.3 m equiv
Excretion (Rattus norvegicus [10]): 1.4 m equiv

O=C1NC(c2cccnc2)Nc2ncccc21 (stereo not given)
Excretion (Rattus norvegicus [16]): 3 mL
Excretion (Rattus norvegicus [17]): 0.4 m equiv
Control (Rattus norvegicus [11]): 220%
Excretion (Rattus norvegicus [18]): 1.4 m equiv
Excretion (Rattus norvegicus [19]): 1.1 m equiv
Excretion (Rattus norvegicus [20]): 1.6 m equiv
Excretion (Rattus norvegicus [21]): 4.4 mL
Excretion (Rattus norvegicus [22]): 2.2 m equiv
Control (Rattus norvegicus [12]): 185%
Excretion (Rattus norvegicus [23]): 8.1 mL
Excretion (Rattus norvegicus [24]): 2.6 m equiv
Excretion (Rattus norvegicus [25]): 2.6 m equiv
Excretion (Rattus norvegicus [26]): 1.3 m equiv
Excretion (Rattus norvegicus [27]): 6 mL
Excretion (Rattus norvegicus [28]): 0.4 m equiv
Excretion (Rattus norvegicus [29]): 19.6 mL
Excretion (Rattus norvegicus [30]): 7.6 mL
Excretion (Rattus norvegicus [31]): 10.4 mL
Excretion (Rattus norvegicus [32]): 0.6 m equiv
Excretion (Rattus norvegicus [33]): 21 mL
Control (Rattus norvegicus [7]): 221%
Excretion (Rattus norvegicus [8]): 0.6 m equiv
Excretion (Rattus norvegicus [9]): 2.5 m equiv
Excretion (Rattus norvegicus [34]): 8 mL
Excretion (Rattus norvegicus [35]): 2.6 m equiv
Excretion (Rattus norvegicus [36]): 20.1 mL
Excretion (Rattus norvegicus [10]): 2.8 m equiv
Excretion (Rattus norvegicus [37]): 0.4 m equiv

CN1C(=O)c2cccnc2NC1c1ccco1 (stereo not given)
Control (Rattus norvegicus [11]): 233%
Control (Rattus norvegicus [12]): 95%
Excretion (Rattus norvegicus [33]): 12.2 mL
Control (Rattus norvegicus [7]): 209%
Excretion (Rattus norvegicus [8]): 0.8 m equiv
Excretion (Rattus norvegicus [9]): 1.8 m equiv
Excretion (Rattus norvegicus [34]): 4.6 mL
Excretion (Rattus norvegicus [10]): 1.8 m equiv

O=C1NC(c2ccco2)Nc2ncccc21 (stereo not given)
Control (Rattus norvegicus [11]): 194%
Control (Rattus norvegicus [12]): 193%
Control (Rattus norvegicus [7]): 121%

CC(C)c1ccc(C2NC(=O)c3cccnc3N2)cc1 (stereo not given)
Excretion (Rattus norvegicus [15]; 75 mg/kg): 1.3 m equiv and 0.6 m equiv
Control (Rattus norvegicus [5]): 114%
Control (Rattus norvegicus [7]): 137%
Excretion (Rattus norvegicus [8]): 0.6 m equiv
Excretion (Rattus norvegicus [9]): 1.5 m equiv
Excretion (Rattus norvegicus [6]): 1.4 m equiv
Excretion (Rattus norvegicus [10]): 1.6 m equiv

O=C1NC(c2ccc([N+](=O)[O-])cc2)Nc2ncccc21 (stereo not given)
Excretion (Rattus norvegicus [15]; 75 mg/kg): 1.5 m equiv and 0.6 m equiv
Control (Rattus norvegicus [5]): 115%
Control (Rattus norvegicus [7]): 110%
Excretion (Rattus norvegicus [8]): 0.4 m equiv
Excretion (Rattus norvegicus [9]): 1.2 m equiv
Excretion (Rattus norvegicus [6]): 1.7 m equiv
Excretion (Rattus norvegicus [10]): 1.3 m equiv

Nc1ccc(C2NC(=O)c3cccnc3N2)cc1 (stereo not given)
Excretion (Rattus norvegicus [13]): 1.5 m equiv
Excretion (Rattus norvegicus [38]): 1.5 m equiv
Excretion (Rattus norvegicus [39]): 0.5 m equiv
Control (Rattus norvegicus [14]): 128%

O=C1NC(c2cccnc2)Nc2nccnc21 (stereo not given)
Excretion (Rattus norvegicus [15]): 1.2 m equiv
Control (Rattus norvegicus [5]): 97%
Excretion (Rattus norvegicus [6]): 1.2 m equiv
Excretion (Rattus norvegicus [40]): 0.4 m equiv

NS(=O)(=O)c1cc(C(=O)O)c(NCc2ccco2)cc1Cl [FUROSEMIDE]
Control (Rattus norvegicus [41]): 444%
Control (Rattus norvegicus [42]): 517%

O=C1NC(c2cccnc2)Nc2ccccc21 (stereo not given)
Control (Rattus norvegicus [7]): 96%
Excretion (Rattus norvegicus [8]): 0.4 m equiv
Excretion (Rattus norvegicus [9]): 1 m equiv
Excretion (Rattus norvegicus [10]): 1.1 m equiv
